According to ChEMBL document CHEMBL5252546, “Salutaxel, a Conjugate of Docetaxel and a Muramyl Dipeptide (MDP) Analogue, Acts as Multifunctional Prodrug That Inhibits Tumor Growth and Metastasis” (J Med Chem, 2018):
Calls of active or inactive are those of the source. No cut-off for these calls is given here.

What was measured:
[1] = tested on: 4T1; test: Antitumor activity against mouse 4T1 cells implanted in BALB/c mouse assessed as decrease in lung metastasis at 5 to 20 mg/kg,iv administrated once per week for 4 weeks by H and E staining based assay; type: functional, organism-based; conditions: dose 5-20 mg/kg
[2] = tested on: 4T1; test: Antitumor activity against mouse 4T1 cells implanted in BALB/c mouse assessed as decrease in lung injury at 5 to 20 mg/kg,iv administrated once per week for 4 weeks by H and E staining based assay; type: functional, organism-based; conditions: dose 5-20 mg/kg
[3] = tested on: 4T1; test: Antitumor activity against mouse 4T1 cells implanted in BALB/c mouse assessed as decrease in lung Ly-6G expression level at 5 to 20 mg/kg,iv administrated once per week for 4 weeks by immunohistochemistry analysis; type: functional, organism-based; conditions: dose 5-20 mg/kg
[4] = tested on: 4T1; test: Antitumor activity against mouse 4T1 cells implanted in BALB/c mouse assessed as decrease in lung TSP-1 expression level at 5 to 20 mg/kg,iv administrated once per week for 4 weeks by immunohistochemistry analysis; type: functional, organism-based; conditions: dose 5-20 mg/kg
[5] = tested on: 4T1; test: Antitumor activity against mouse 4T1 cells xenografted with BALB/c mouse assessed as decrease in lung metastasis at 4 mg/kg,iv administrated once per week for 4 weeks; type: functional, organism-based
[6] = tested on: 4T1; test: Antitumor activity against mouse 4T1 cells xenografted with BALB/c mouse assessed as decrease in tumor weight at 4 mg/kg,iv administrated once per week for 4 weeks; type: functional, organism-based
[7] = Toxicity in BALB/c mouse xenografted with mouse 4T1 cells assessed as decrease in body weight at 4 mg/kg,iv administrated with docetaxel combination once per week for 4 weeks; type: organism-based; conditions: in vivo, 672 h
In short: (§1)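 4T1 mammary fat-pad model in BALB/c mice. Doxorubicin (4 mg/kg) was given alone or co-administered with the conjugate or its parent taxane, with iv saline vehicle. Readouts were body weight, tumour volume, tumour weight, lung metastatic nodules and lung metastasis score. Mean ± SEM, n = 10; ANOVA and Student's t test.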

[8] = Toxicity in BALB/c mouse xenografted with mouse 4T1 cells assessed as decrease in body weight at 4 mg/kg,iv administrated combination with compound 3 once per week for 4 weeks; type: organism-based; conditions: in vivo, 672 h; in short: as §1
[9] = Toxicity in BALB/c mouse xenografted with mouse 4T1 cells assessed as decrease in body weight at 4 mg/kg,iv administrated once per week for 4 weeks; type: organism-based; conditions: in vivo, 672 h

| SMILES | Activity [1] | Activity [2] | Activity [3] | Activity [4] | Activity [5] | Activity [6] | Activity [7] | Activity [8] | Activity [9] |
| --- | --- | --- | --- | --- | --- | --- | --- | --- | --- |
| CC(=O)O[C@@]12CO[C@@H]1C[C@H](O)[C@@]1(C)C(=O)[C@H](O)C3=C(C)[C@@H](OC(=O)[C@H](OC(=O)CCC(=O)NCCCC[C@H](NC(=O)CC[C@@H](NC(=O)[C@H](C)NC(=O)/C=C/c4ccc(F)cc4Cl)C(N)=O)C(N)=O)[C@@H](NC(=O)OC(C)(C)C)c4ccccc4)C[C@@](O)([C@@H](OC(=O)c4ccccc4)[C@H]21)C3(C)C | Dose-Dependent Effect | Dose-Dependent Effect | Active | Active | – | – | – | – | – |
| COc1cccc2c1C(=O)c1c(O)c3c(c(O)c1C2=O)C[C@@](O)(C(=O)CO)C[C@@H]3O[C@H]1C[C@H](N)[C@H](O)[C@H](C)O1 [DOXORUBICIN] | – | – | – | – | Active | Active | Toxic | Toxic | Toxic |
